The source made the active and inactive calls. The rule behind the calls is not given here.
How the values were obtained:
Blood = assay: Antiinflammatory activity in BALB/c mouse whole blood assessed as inhibition of LPS-induced TNFalpha production by ELISA; format: functional, tissue-based
Summary of the method: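 Mouse whole blood cell suspension stimulated with LPS (medium-only control), incubated 4 h at 37 °C in 5% CO2. Plasma then separated by centrifugation at 4 °C and TNFα measured by ELISA. IC50 derived.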

[1] = target: T1, Inhibitor of nuclear factor kappa-B kinase subunit beta (Homo sapiens, UniProt O14920); assay: Inhibition of purified His-tagged IKK-beta after 15 mins
T1 sequence (O14920 whole entry): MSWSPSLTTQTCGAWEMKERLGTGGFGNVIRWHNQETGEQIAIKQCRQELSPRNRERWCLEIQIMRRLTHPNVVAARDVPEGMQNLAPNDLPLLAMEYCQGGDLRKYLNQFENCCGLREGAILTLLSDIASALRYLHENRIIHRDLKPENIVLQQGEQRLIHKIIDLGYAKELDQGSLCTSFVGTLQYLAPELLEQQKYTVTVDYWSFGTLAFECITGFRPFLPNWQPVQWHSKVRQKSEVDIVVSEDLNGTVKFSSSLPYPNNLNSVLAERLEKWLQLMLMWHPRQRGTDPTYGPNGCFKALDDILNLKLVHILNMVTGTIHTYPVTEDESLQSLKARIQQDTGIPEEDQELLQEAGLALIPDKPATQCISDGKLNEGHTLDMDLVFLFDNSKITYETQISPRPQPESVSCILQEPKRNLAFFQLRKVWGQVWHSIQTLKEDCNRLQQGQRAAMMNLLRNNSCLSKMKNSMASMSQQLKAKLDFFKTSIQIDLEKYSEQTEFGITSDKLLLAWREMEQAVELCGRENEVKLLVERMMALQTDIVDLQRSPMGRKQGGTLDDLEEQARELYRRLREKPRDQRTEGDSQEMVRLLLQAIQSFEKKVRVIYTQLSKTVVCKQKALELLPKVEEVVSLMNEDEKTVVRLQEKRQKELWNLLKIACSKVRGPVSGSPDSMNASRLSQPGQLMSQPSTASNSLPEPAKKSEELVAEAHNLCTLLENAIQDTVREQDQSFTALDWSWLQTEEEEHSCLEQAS

[2] = Membrane permeability at pH 7.4 by PAMPA assay; format: ADME; details: read-out: permeability
Summary of the method: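 Parallel artificial membrane permeability assay run at pH 7.4. Effective permeability Pe reported in 10^-6 cm/s as the median of three tests.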

Mus musculus = assay: Antiinflammatory activity in BALB/c mouse assessed as inhibition of LPS-induced TNFalpha production at 30 mg/kg, po after 1 hr by ELISA; format: functional
Summary of the method: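 Male BALB/c mice (7–12 weeks old) dosed orally, vehicle 0.5% methyl cellulose. LPS 0.02 mg/kg in saline given i.v. 30 min after dosing. Plasma separated at 4 °C, stored at −20 °C, and TNFα quantified by ELISA. Percent inhibition recorded.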

Plasma = assay: Plasma concentration in BALB/c mouse at 30 mg/kg, po after 90 mins; format: ADME, organism-based; parameters: dose 30 mg/kg
Summary of the method: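 Plasma concentration of compound in mice measured 90 min after a 30 mg/kg oral dose.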

[3] = Metabolic stability of the compound in mouse liver microsomes assessed as compound remaining at 1 uM after 30 mins; format: ADME, Microsome; details: read-out: Stability
Summary of the method: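 Compound at 1 μM incubated 30 min with mouse liver microsomes at 0.1 mg/ml protein. Percent of parent compound remaining reported.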

[4] = target: ALK tyrosine kinase receptor (Homo sapiens) (UniProt Q9UM73); assay: Inhibition of ALK at 10 uM
Chain of ALK tyrosine kinase receptor (Homo sapiens) (Q9UM73 19-1620 limits assumed): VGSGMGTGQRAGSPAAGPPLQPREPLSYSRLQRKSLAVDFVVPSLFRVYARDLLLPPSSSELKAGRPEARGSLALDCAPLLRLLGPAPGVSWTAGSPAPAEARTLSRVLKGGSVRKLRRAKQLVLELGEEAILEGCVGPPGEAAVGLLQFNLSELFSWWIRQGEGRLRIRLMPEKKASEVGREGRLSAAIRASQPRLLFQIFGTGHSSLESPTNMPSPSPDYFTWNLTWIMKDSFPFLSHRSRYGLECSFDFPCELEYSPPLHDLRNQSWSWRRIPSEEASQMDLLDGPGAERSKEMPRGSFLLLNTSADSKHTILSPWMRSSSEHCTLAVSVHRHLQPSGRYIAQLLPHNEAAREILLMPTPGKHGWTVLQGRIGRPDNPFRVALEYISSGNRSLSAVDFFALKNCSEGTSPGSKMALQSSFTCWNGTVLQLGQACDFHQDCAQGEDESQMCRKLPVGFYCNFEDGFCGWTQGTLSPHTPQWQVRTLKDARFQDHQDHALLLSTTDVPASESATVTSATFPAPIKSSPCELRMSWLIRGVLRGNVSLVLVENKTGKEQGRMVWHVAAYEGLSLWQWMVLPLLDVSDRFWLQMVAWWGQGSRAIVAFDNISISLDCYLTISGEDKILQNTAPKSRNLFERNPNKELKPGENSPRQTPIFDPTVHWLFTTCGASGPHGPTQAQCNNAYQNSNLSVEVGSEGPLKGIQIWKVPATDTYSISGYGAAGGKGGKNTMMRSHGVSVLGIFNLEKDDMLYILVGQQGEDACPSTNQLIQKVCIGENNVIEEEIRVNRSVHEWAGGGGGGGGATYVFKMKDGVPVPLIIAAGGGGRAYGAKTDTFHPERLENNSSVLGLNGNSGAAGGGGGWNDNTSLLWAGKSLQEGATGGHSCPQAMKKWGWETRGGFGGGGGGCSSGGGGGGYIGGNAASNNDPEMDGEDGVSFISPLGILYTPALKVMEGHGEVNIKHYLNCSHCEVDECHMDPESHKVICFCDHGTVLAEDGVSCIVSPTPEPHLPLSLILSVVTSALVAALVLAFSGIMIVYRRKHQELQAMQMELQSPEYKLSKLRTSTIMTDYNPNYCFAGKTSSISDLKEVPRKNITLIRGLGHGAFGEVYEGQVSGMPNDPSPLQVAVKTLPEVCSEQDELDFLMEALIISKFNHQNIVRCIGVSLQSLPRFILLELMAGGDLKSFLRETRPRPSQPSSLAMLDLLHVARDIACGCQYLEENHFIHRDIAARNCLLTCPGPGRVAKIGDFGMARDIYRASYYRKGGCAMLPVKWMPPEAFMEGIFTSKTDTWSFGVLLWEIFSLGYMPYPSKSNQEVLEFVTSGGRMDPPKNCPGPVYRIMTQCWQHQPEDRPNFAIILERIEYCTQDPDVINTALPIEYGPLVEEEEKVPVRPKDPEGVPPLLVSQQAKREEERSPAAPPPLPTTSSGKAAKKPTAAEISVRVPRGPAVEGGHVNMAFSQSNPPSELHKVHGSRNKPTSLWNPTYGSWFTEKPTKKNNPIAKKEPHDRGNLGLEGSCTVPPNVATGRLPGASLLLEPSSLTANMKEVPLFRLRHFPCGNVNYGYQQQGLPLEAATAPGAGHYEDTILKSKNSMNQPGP

[5] = target: Tyrosine-protein kinase JAK2 (Homo sapiens) (UniProt O60674); assay: Inhibition of JAK2 at 10 uM
Chain of Tyrosine-protein kinase JAK2 (Homo sapiens) (O60674 whole entry): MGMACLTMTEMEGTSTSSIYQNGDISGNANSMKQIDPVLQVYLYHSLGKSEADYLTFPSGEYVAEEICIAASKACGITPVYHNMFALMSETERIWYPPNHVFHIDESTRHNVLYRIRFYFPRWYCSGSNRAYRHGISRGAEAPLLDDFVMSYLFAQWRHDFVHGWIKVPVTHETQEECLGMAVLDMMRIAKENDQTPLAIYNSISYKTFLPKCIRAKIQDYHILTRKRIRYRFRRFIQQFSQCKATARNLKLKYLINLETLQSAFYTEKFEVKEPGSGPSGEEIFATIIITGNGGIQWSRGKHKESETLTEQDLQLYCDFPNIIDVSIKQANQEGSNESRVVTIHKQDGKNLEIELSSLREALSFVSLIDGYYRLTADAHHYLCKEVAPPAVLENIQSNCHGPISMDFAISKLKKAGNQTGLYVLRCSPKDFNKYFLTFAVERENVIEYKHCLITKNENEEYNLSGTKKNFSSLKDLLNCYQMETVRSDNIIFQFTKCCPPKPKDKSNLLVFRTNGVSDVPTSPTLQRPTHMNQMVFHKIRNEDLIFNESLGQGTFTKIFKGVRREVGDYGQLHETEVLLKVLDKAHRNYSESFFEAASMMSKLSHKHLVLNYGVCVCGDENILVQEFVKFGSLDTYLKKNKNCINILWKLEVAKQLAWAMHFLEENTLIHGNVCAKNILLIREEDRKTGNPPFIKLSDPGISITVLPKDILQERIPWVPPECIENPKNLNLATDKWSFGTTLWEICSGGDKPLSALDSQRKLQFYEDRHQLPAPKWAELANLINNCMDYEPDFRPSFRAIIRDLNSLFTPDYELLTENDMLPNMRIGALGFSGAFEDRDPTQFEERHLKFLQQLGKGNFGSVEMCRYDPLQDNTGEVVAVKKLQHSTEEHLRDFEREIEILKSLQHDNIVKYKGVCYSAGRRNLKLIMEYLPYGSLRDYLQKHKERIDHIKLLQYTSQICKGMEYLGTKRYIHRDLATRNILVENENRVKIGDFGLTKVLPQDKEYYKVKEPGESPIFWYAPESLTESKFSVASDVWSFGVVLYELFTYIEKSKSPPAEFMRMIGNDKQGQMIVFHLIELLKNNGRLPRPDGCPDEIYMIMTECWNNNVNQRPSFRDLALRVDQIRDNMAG

[6] = target: T2, Serine/threonine-protein kinase D2 (Homo sapiens) (UniProt Q9BZL6); assay: Inhibition of PKD2 at 10 uM
T2 sequence (whole entry): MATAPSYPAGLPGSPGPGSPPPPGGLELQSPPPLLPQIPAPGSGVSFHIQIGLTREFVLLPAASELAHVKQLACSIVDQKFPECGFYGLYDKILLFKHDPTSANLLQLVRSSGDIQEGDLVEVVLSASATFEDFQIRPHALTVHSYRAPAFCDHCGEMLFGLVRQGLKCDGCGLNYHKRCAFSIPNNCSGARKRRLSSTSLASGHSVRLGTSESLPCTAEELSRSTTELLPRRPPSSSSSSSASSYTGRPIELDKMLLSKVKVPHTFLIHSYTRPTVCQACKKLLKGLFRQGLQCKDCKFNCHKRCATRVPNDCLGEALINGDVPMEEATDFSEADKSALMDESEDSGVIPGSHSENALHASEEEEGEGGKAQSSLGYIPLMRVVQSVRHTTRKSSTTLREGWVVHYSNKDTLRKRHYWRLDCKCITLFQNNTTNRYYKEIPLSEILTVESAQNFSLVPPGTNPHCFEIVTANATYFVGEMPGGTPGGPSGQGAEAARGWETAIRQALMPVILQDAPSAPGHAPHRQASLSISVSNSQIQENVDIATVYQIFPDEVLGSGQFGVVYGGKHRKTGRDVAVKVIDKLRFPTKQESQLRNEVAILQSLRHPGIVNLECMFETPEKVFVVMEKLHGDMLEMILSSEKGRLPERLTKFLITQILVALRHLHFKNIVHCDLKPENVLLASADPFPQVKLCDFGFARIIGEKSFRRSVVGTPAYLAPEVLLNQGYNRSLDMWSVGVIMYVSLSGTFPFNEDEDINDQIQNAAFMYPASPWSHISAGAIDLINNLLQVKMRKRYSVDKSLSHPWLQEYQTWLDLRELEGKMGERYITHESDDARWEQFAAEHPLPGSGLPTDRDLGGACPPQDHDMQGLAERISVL

[7] = target: Serine/threonine-protein kinase D3 (Homo sapiens) (UniProt O94806); assay: Inhibition of PKD3 at 0.2 uM
Chain of Serine/threonine-protein kinase D3 (Homo sapiens) (O94806 whole entry, looked up): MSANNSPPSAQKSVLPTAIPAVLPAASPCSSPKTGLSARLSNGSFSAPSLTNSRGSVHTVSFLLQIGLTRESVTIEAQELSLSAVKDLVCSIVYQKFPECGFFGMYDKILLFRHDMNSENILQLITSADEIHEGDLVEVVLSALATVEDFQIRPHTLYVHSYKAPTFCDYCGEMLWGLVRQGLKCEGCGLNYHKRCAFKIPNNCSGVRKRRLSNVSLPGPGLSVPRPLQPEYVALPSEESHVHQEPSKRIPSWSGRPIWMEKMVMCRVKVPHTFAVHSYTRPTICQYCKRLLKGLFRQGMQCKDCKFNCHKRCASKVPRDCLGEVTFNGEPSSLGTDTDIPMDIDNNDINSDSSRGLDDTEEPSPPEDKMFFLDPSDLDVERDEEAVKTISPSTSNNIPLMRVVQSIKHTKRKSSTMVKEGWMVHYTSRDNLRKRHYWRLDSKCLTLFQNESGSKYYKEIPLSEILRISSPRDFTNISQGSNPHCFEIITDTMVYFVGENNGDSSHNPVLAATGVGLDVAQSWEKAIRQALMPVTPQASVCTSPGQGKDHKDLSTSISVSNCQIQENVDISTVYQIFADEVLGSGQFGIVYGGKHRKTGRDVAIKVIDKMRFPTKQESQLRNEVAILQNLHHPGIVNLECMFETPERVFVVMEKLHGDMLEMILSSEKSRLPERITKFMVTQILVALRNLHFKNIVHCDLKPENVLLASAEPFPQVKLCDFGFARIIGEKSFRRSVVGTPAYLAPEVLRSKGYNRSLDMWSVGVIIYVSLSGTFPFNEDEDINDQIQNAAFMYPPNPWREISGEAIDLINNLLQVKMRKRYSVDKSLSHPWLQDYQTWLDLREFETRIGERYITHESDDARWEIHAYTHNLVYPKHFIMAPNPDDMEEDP

| SMILES | IC50 (Blood) | IC50 [1] | Papp [2] | inhibition in vivo at 30 mg/kg (Mus musculus) | Cp (Plasma) | remaining at 0.5 h, 1 µM [3] | inhibition [4] | inhibition (Mus musculus) | inhibition [5] | inhibition [6] | inhibition [7] |
| --- | --- | --- | --- | --- | --- | --- | --- | --- | --- | --- | --- |
| CN(C[C@@H]1CCCN1)C(=O)c1ccc(-c2cnc3ccc(NCC4CC4)nn23)cc1 | 1900 nM | 97 nM | 6.1 ×10⁻⁶ cm/s |  |  |  |  |  |  |  |  |
| O=C(c1ccc(-c2cnc3ccc(NCC4CC4)nn23)cc1)N(C/C=C/c1ccccc1)C[C@@H]1C[C@@H](F)CN1 | 950 nM | 13 nM | > 50 ×10⁻⁶ cm/s |  |  |  |  |  |  |  |  |
| O=C(c1ccc(-c2cnc3ccc(NCC4CC4)nn23)cc1)N(Cc1cccc(Cl)c1)C[C@@H]1C[C@@H](F)CN1 | 590 nM | 17 nM | > 50 ×10⁻⁶ cm/s | 40% | 0.12 µg/mL | 7% |  |  |  |  |  |
| O=C(O)CN(C[C@@H]1C[C@@H](F)CN1)C(=O)c1ccc(-c2cnc3ccc(NCC4CC4)nn23)cc1 | 3900 nM | 110 nM | 14 ×10⁻⁶ cm/s |  |  |  |  |  |  |  |  |
| CCN(C[C@@H]1C[C@@H](F)CN1)C(=O)c1ccc(-c2cnc3ccc(NCC4CC4)nn23)cc1 | 230 nM | 18 nM | 42 ×10⁻⁶ cm/s | 32% | 0.15 µg/mL | 33% |  |  |  |  |  |
| CO[C@H]1CCN[C@@H]1CNC(=O)c1ccc(-c2cnc3ccc(NCC4CC4)nn23)cc1 | 2100 nM | 23 nM | 6.5 ×10⁻⁶ cm/s |  |  |  |  |  |  |  |  |
| CN(C[C@@H]1C[C@@H](F)CN1)C(=O)c1ccc(-c2cnc3ccc(NCC4CC4)nn23)cc1 | 480 nM | 42 nM | > 50 ×10⁻⁶ cm/s | 26% | 0.34 µg/mL | 50% |  |  |  |  |  |
| O=C(NC[C@@H]1CCCN1)c1ccc(-c2cnc3ccc(NCC4CC4)nn23)cc1 | 6800 nM |  | < 2 ×10⁻⁶ cm/s |  | 0.0075 µg/mL | 77% | > 90% | inactive | > 90% | > 90% |  |
| O=C(c1ccc(-c2cnc3ccc(NCC4CC4)nn23)cc1)N(Cc1ccc(Cl)cc1)C[C@@H]1C[C@@H](F)CN1 | 1200 nM | 17 nM | 39 ×10⁻⁶ cm/s | 61% | 0.45 µg/mL | 28% |  |  |  |  |  |
| O=C(NC[C@H]1NCC[C@@H]1F)c1ccc(-c2cnc3ccc(NCC4CC4)nn23)cc1 | 1200 nM | 21 nM |  |  |  |  |  |  |  |  |  |
| O=C(c1ccc(-c2cnc3ccc(NCC4CC4)nn23)cc1)N(CCO)C[C@@H]1C[C@@H](F)CN1 | 680 nM | 15 nM | 15 ×10⁻⁶ cm/s |  |  |  |  |  |  |  |  |
| CC(=O)Nc1ccc(CN(C[C@@H]2C[C@@H](F)CN2)C(=O)c2ccc(-c3cnc4ccc(NCC5CC5)nn34)cc2)cc1 | 2700 nM | 15 nM | < 2 ×10⁻⁶ cm/s |  |  |  |  |  |  |  |  |
| CCCN(C[C@@H]1C[C@@H](F)CN1)C(=O)c1ccc(-c2cnc3ccc(NCC4CC4)nn23)cc1 | 170 nM | 16 nM | > 50 ×10⁻⁶ cm/s | 52% | 0.16 µg/mL | 33% |  |  |  |  |  |
| O=C(c1ccc(-c2cnc3ccc(NCC4CC4)nn23)cc1)N(Cc1ccccc1)C[C@@H]1C[C@@H](F)CN1 | 400 nM | 12 nM | > 50 ×10⁻⁶ cm/s |  |  |  |  |  |  |  |  |
| O=C(c1ccc(-c2cnc3ccc(NCC4CC4)nn23)cc1)N(C[C@@H]1C[C@@H](F)CN1)c1ccccc1 |  | 7300 nM |  |  |  |  |  |  |  |  |  |
| O=C(NC[C@@H]1C[C@@H](F)CN1)c1ccc(-c2cnc3ccc(NCC4CC4)nn23)cc1 | 570 nM | 22 nM | 36 ×10⁻⁶ cm/s |  |  |  |  |  |  |  | 80% |
| CN(C)CCNC(=O)c1ccc(-c2cnc3ccc(NCC4CC4)nn23)cc1 | 800 nM |  | > 50 ×10⁻⁶ cm/s | 10% | 0.39 µg/mL | 71% |  |  |  |  |  |
| CO[C@H]1CN[C@H](CNC(=O)c2ccc(-c3cnc4ccc(NCC5CC5)nn34)cc2)C1 | 2700 nM | 71 nM | < 2 ×10⁻⁶ cm/s |  |  |  |  |  |  |  |  |
| O=C(O)c1ccc(CN(C[C@@H]2C[C@@H](F)CN2)C(=O)c2ccc(-c3cnc4ccc(NCC5CC5)nn34)cc2)cc1 | > 10000 nM | 17 nM | < 2 ×10⁻⁶ cm/s |  |  |  |  |  |  |  |  |

— ChEMBL document CHEMBL1667807, “Discovery of imidazo[1,2-b]pyridazines as IKKβ inhibitors. Part 2: improvement of potency in vitro and in vivo” (Bioorg Med Chem Lett, 2011)
